According to ChEMBL document CHEMBL5325455, “Daphnanes diterpenes from the latex of Hura crepitans L. and their PKCζ-dependent anti-proliferative activity on colorectal cancer cells” (Bioorg Med Chem, 2023):
Calls of active or inactive are those of the source. The calls are words filed in the database; no cut-off is given here.

Legend:
Caco-2 = experiment: Cytostatic activity against human Caco-2 cells assessed as reduction in cell growth at 1 ug/ml preincubated for 15 mins with PD0325901 followed by compound addition and measured after 48 hrs by MTS assay; type: functional, cell-based; settings: dose 1.0 µg/ml
Summary of the method: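 Caco-2 cells were pretreated with 0.5 µM PD0325901 for 15 min, then given compound at 1 µg/mL for 48 h. Viability was measured by MTS at 490 nm; n=3, t-test versus DMSO.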

[1] = molecular target: Protein kinase C delta type (Homo sapiens) (UniProt Q05655); experiment: Inhibition of PKCdelta in human Caco-2 cells assessed as ratio of phosphorylated PKCdelta at Ser664 residue to total PKCdelta level at 1 ug/ml incubated for 48 hrs by Western blot analysis (reference value: 0.77); type: cell-based; settings: dose 1.0 µg/ml
[2] = molecular target: T1, Protein kinase C zeta type (Homo sapiens) (UniProt Q05513); experiment: Activation of PKCzeta in human Caco-2 cells assessed as increase in phosphorylation at Thr410 residue at 1 ug/ml measured after 48 hrs by Western blot analysis; type: cell-based; settings: filed as activator, dose 1.0 µg/ml
T1 sequence (whole entry): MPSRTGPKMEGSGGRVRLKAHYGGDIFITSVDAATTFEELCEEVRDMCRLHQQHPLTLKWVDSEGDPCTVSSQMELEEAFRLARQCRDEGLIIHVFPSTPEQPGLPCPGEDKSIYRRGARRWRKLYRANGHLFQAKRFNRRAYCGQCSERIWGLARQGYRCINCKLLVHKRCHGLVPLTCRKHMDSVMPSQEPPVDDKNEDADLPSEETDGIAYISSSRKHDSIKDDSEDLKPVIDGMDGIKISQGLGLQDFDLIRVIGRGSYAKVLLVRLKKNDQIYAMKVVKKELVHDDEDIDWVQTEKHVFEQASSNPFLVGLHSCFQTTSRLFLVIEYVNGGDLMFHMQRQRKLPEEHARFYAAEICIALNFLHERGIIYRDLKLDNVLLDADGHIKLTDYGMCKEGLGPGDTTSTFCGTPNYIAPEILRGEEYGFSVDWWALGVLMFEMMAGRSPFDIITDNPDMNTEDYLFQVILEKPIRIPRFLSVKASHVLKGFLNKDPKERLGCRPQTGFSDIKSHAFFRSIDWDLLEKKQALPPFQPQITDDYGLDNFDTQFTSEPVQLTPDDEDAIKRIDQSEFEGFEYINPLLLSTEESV
Summary of the method: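 Caco-2 cells (0.25 × 10^6/well) were pretreated or not with 2.5 µM CRT0066854 for 30 min, then treated at 1 µg/mL for 48 h. Lysis buffer was pH 7.4 Tris/NaCl/0.1% Triton/EDTA with protease and phosphatase inhibitors. 30 µg protein was run on 4–15% SDS-PAGE, blotted and probed overnight at 4°C for pThr410-PKCζ and total PKCζ, with HRP/ECL detection.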

[3] = molecular target: T1, Protein kinase C zeta type (Homo sapiens); experiment: Activation of PKCzeta in human Caco-2 cells assessed as increase in colocalization of PKCzeta and actin in dense cell aggregates at 1 ug/ml measured after 48 hrs by immunostaining analysis; type: cell-based; settings: filed as activator, dose 1.0 µg/ml
Summary of the method: (§1)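 Caco-2 cells were seeded at 40 000/well and treated for 48 h as in the viability assay. They were fixed in 3.7% PFA for 20 min and permeabilised in HBSS/0.5% Triton X100/1% BSA. Anti-PKCζ (1/50) or anti-PKCα (1/200) was applied overnight at 4°C, then Alexa 488 secondary for 45 min. Phalloidin and Hoechst counterstained the cells before confocal imaging; PKCα signal was quantified by immunofluorescence.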

[4] = molecular target: T1, Protein kinase C zeta type (Homo sapiens); experiment: Activation of PKCzeta in human Caco-2 cells assessed as increase in colocalization of PKCzeta and actin in peripheral to cell aggregates at 1 ug/ml measured after 48 hrs by immunostaining analysis; type: cell-based; settings: filed as activator, dose 1.0 µg/ml; summary of the method: as §1

Chain of Protein kinase C delta type (Homo sapiens) (Q05655 whole entry, looked up): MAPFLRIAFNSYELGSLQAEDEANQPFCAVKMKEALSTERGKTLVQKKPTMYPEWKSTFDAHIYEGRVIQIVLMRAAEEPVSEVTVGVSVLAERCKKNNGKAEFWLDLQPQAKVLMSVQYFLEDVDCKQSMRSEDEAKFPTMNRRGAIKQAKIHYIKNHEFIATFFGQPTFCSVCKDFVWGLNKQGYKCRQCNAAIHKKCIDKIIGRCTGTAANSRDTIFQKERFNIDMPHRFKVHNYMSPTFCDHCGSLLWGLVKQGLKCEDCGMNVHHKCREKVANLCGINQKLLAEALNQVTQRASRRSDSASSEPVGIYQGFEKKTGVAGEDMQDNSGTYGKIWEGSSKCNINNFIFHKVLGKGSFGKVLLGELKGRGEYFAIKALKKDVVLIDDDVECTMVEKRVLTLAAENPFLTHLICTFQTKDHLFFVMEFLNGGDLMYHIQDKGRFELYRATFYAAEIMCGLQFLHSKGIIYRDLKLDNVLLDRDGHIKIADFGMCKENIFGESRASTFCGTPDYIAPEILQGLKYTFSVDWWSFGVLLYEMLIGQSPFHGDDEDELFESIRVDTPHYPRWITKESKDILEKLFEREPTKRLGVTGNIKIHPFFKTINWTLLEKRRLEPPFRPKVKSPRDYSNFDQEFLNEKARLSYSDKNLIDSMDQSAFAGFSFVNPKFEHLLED

With `C=C(C)[C@]12C[C@@H](C)[C@@]34O[C@](/C=C/C=C/CCCCCCCCC)(O[C@@H]1[C@@H]3[C@@H]1O[C@]1(CO)[C@@H](O)[C@]1(O)C(=O)C(C)=C[C@H]14)O2` the Activity (Caco-2) was “inactive”, the Ratio [1] was 0.73 and the Activity [2] was “Active”. For the same compound, the Activity [3] was “Active”.

With `C=C(C)[C@]12C[C@@H](C)[C@@]34O[C@](/C=C/[C@@H]5O[C@H]5CCCCCCCCC)(O[C@@H]1[C@@H]3[C@@H]1O[C@]1(CO)[C@@H](O)[C@]1(O)C(=O)C(C)=C[C@H]14)O2` the Activity [4] was “Active”.
